Experimental data taken from publication PMC9924434 (International journal of pharmaceutics, 2023).

Tests used:
[1] = Solubility of DK-I-60-3 in lipid mixtures; format: physicochemical
How it was run: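 DSC on bulk and melted-then-solidified Softisan 154 and on Softisan 154–lecithin mixtures, blank or with 1.0% or 1.5% test compound. Crystallinity index = mixture enthalpy / untreated Softisan 154 enthalpy × 100. PLM: melted mixture dropped onto heated slide, covered, solidified quickly at room temperature, imaged at 400× with crossed polarizers and ¼λ plate. Triplicates, mean ± SD.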

[2] = ref Mitrović et al., 2021; cited from earlier work

Structure (SMILES): [2H]C([2H])([2H])Oc1ccc(-n2nc3c4ccc(OC([2H])([2H])[2H])cc4[nH]cc-3c2=O)cc1 [DK-I-60-3, 7-methoxy-d3-2-(4-methoxy-d3-phenyl)-2,5-dihydro-3Hpyrazolo[4,3-c]quinolin-3-one]
- saturation solubility of DK-I-60-3 in the lipid mixture ([1]; Softisan 154 + lecithin (30%) lipid mixture, by DSC and PLM): 1.0%
- DK-I-60-3 solubilized by the lipid matrix ([1]; mixture of solid (Softisan 154) and liquid (medium chain triglycerides) lipid, preliminary studies): < 0.5%
- solubility in common organic solvents [2]: very slightly or slightly soluble
- solubility in water and oils commonly used for pharmaceutical formulations [2]: practically insoluble
